In ChEMBL document CHEMBL1133569, “A potent, long-acting, orally active (2R)-2-[(1R)-3, 3-difluorocyclopentyl]-2-hydroxy-2-phenylacetamide: novel muscarinic M(3) receptor antagonist with high selectivity for M(3) over M(2) receptors” (J Med Chem, 2000):
pKi: −log10 of the molar value.

Key:
[1] = biological target: T1, Muscarinic acetylcholine receptor M2 (Homo sapiens, UniProt P08172); assay: Inhibition of [3H]NMS binding to human muscarinic acetylcholine receptor M2 expressed in CHO cells; type: cell-based
T1 sequence (P08172 whole entry): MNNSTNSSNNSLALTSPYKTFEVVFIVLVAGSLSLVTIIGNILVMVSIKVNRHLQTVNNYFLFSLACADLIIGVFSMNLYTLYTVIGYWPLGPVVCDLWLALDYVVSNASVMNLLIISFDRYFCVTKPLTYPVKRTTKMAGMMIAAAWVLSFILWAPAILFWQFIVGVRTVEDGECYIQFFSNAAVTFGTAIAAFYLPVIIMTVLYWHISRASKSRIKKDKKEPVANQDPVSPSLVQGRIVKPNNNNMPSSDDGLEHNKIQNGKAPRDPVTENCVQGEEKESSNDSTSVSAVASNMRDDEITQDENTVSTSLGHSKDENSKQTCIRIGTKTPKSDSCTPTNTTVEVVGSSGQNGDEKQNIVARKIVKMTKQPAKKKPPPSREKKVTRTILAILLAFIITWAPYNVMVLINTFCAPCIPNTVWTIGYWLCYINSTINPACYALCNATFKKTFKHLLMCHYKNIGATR
Method in brief: (§1)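 Competition binding against [3H]-NMS on membranes from CHO cells expressing cloned human m2 or m3 receptors. Affinity is taken from inhibition of specific binding, as the mean of two or more independent assays.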

[2] = biological target: T2, Muscarinic acetylcholine receptor M3 (Homo sapiens, UniProt P20309); assay: Inhibition of [3H]NMS binding to human muscarinic acetylcholine receptor M3 expressed in CHO cells; type: cell-based; method in brief: as §1
Canis familiaris [3] = assay: Metacholine provocation test was conducted 4 hr after oral administration (1 mg/kg) in anesthetized dogs. The bronchodilatory activity is expressed as shifts; type: functional, Canis lupus familiaris
Homo sapiens [4] = species on record: Homo sapiens; assay: In vitro metabolic stability in human hepatic microsomes (1 mg protein/mL), expressed as the percent remaining after 30 min of incubation at […].; type: functional; details: Liver, 37 °C
Method in brief: (§2)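 Test compound at 10 µM incubated 30 min at 37 °C with dog or human hepatic microsomes (1 mg protein/mL). Read-out is percent of parent remaining. More than 2 determinations.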

Canis familiaris [5] = species on record: Canis familiaris; assay: In vitro metabolic stability in dog hepatic microsomes (1 mg protein/mL), expressed as the percent remaining after 30 min of incubation at […].; type: functional; details: Canis lupus familiaris, Liver, 37 °C; method in brief: as §2
[6] = biological target: T2, Muscarinic acetylcholine receptor M3; assay: Ability to inhibit binding of [3H]NMS was determined by receptor binding assay using membranes from chinese hamster ovary (CHO) cells expressing cloned Muscarinic acetylcholine receptor M3; type: cell membranes
Method in brief: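 Radioligand displacement of [3H]-NMS specific binding on membranes prepared from CHO cells transfected with cloned human m3 receptor. Affinity was derived from inhibition of specific binding. Each value is the mean of two or more independent assays.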

Homo sapiens [7] = species on record: Homo sapiens; assay: In vitro metabolic stability in human hepatic microsomes (1 mg protein/mL) was reported as the percent remaining after 30 min of incubation […]; type: functional; details: Liver; method in brief: as §2

T2 sequence (P20309 whole entry): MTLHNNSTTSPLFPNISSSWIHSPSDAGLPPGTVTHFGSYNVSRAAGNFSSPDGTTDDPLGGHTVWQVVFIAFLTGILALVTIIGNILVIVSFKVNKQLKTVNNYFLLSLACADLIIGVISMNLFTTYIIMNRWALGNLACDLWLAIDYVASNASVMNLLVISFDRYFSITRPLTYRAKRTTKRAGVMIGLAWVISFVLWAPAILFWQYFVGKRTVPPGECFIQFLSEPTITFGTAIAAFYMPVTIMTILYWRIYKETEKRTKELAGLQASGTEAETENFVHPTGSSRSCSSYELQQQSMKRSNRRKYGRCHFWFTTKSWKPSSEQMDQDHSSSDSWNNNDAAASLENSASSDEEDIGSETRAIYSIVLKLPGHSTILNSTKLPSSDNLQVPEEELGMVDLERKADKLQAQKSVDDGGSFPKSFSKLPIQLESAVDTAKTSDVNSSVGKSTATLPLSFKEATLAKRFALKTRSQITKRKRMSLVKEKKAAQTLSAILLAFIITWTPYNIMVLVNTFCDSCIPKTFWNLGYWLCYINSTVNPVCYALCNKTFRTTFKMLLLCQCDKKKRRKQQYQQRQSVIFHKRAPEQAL

Row | Structure (SMILES) | pKi [1] | pKi [2] | Activity (Canis familiaris [3]) | Metabolic stability (Homo sapiens [4]) [%] | Metabolic stability (Canis familiaris [5]) [%] | pKi [6] | Metabolic stability (Homo sapiens [7]) [%]
1 | O=C(NC1CCN(CC2CCCC2)CC1)C(O)(c1ccccc1)C1CCCC1 (centres undefined) | 4.85 | 6.57 |  |  |  |  | 
2 | Nc1cccc(CN2CCC(NC(=O)[C@](O)(c3ccccc3)[C@@H]3CCC(F)(F)C3)CC2)n1 | 6.28 | 8.55 | >64 | 80 | 84 |  | 
3 | CC(C)=CCCN1CCC(NC(=O)[C@](O)(c2ccccc2)[C@H]2CC[C@H](O)C2)CC1 | 5.64 | 7.74 | 2.9 | 76 | 75 |  | 
4 | O=C(NC1CCN(CC2CCCCCC2)CC1)C(O)(c1ccccc1)C1CCCC1 (centres undefined) | 5.51 | 7.92 |  |  |  |  | 
5 | CC(C)=CCCN1CCC(NC(=O)[C@](O)(c2ccccc2)[C@H]2CCC(F)(F)C2)CC1 | 5.85 | 7.80 |  | 75 | 77 |  | 
6 | O=C(NC1CCN(Cc2ccccc2)CC1)C(O)(c1ccccc1)C1CCCC1 (centres undefined) | 7.52 |  |  |  |  |  | 
7 | O=C(NC1CCN(Cc2ccoc2)CC1)C(O)(c1ccccc1)C1CCCC1 (centres undefined) | 5.74 | 7.30 |  |  |  |  | 
8 | Cc1cccc(CN2CCC(NC(=O)[C@](O)(c3ccccc3)[C@@H]3CCC(F)(F)C3)CC2)n1 |  |  |  | 52 | 24 |  | 
9 | O=C(NC1CCN(CC2CCCCC2)CC1)[C@](O)(c1ccccc1)[C@@H]1CCC(F)(F)C1 | 4.68 | 7.74 | 2.3 | 86 | 70 |  | 
10 | CC(C)=CCCN1CCC(NC(=O)[C@](O)(c2ccccc2)[C@@H]2CCC(F)(F)C2)CC1 | 5.70 | 8.21 | 4.2 | 68 | 70 |  | 
11 | Cc1cccc(CN2CCC(NC(=O)C(O)(c3ccccc3)C3CCCC3)CC2)c1 (centres undefined) | 7.15 | 8.64 |  |  |  |  | 
12 | Cc1cccc(CN2CCC(NC(=O)C(O)(c3ccccc3)C3CCCC3)CC2)n1 (centres undefined) | 5.62 | 7.96 |  |  |  |  | 
13 | O=C(NC1CCN(Cc2ccsc2)CC1)C(O)(c1ccccc1)C1CCCC1 (centres undefined) | 7.10 | 8.44 |  |  |  |  | 
14 | Nc1cccc(CN2CCC(NC(=O)[C@](O)(c3ccccc3)[C@@H]3CCC(F)(F)C3)CC2)c1 | 6.48 | 8.16 |  | 90 | 88 |  | 
15 | O=C(NC1CCN(Cc2ccccc2)CC1)[C@](O)(c1ccccc1)[C@@H]1CCC(F)(F)C1 | 6.59 | 8.42 |  | 47 | 45 |  | 
16 | NCc1cccc(CN2CCC(NC(=O)[C@](O)(c3ccccc3)[C@@H]3CCC(F)(F)C3)CC2)c1 | 5.47 | 7.68 |  | 80 | 77 |  | 
17 | O=C(NC1CCN(Cc2ccccn2)CC1)[C@](O)(c1ccccc1)[C@@H]1CCC(F)(F)C1 | 5.62 | 7.89 |  | 60 | 45 |  | 
18 | O=C(NC1CCN(CC2CCCCCCC2)CC1)C(O)(c1ccccc1)C1CCCC1 (centres undefined) | 5.03 | 7.03 |  |  |  |  | 
19 | O=C(NC1CCN(Cc2cccc(CO)c2)CC1)[C@](O)(c1ccccc1)[C@@H]1CCC(F)(F)C1 | 5.16 |  | 3.1 | 34 | 73 |  | 
20 | O=C(NC1CCN(Cc2cccnc2)CC1)C(O)(c1ccccc1)C1CCCC1 (centres undefined) | 5.34 | 7.00 |  |  |  |  | 

Row | Structure (SMILES) | pKi [1] | pKi [2] | Activity (Canis familiaris [3]) | Metabolic stability (Homo sapiens [4]) [%] | Metabolic stability (Canis familiaris [5]) [%] | pKi [6] | Metabolic stability (Homo sapiens [7]) [%]
21 | O=C(NC1CCN(CC2CCCCC2)CC1)C(O)(c1ccccc1)C1CCCC1 (centres undefined) | 5.48 | 7.77 |  |  |  |  | 
22 | O=C(NC1CCN(Cc2ccsc2)CC1)[C@](O)(c1ccccc1)[C@@H]1CCC(F)(F)C1 |  |  |  | 35 | 37 |  | 
23 | O=C(NC1CCN(Cc2ccncc2)CC1)C(O)(c1ccccc1)C1CCCC1 (centres undefined) | 5.19 | 6.72 |  |  |  |  | 
24 | O=C(NC1CCN(Cc2cccc(O)c2)CC1)[C@](O)(c1ccccc1)[C@@H]1CCC(F)(F)C1 | 7.43 | 8.27 |  | 56 | 73 |  | 
25 | Cc1cccc(CN2CCC(NC(=O)[C@](O)(c3ccccc3)[C@@H]3CCC(F)(F)C3)CC2)c1 | 6.51 |  | 25 | 55 | 32 | 8.70 | 
26 | Nc1ccc(CN2CCC(NC(=O)[C@](O)(c3ccccc3)[C@@H]3CCC(F)(F)C3)CC2)cc1F | 6.51 | 8.21 |  | 78 | 78 |  | 
27 | Nc1ccc(CN2CCC(NC(=O)[C@](O)(c3ccccc3)[C@@H]3CCC(F)(F)C3)CC2)cc1 | 6.66 | 8.11 | 43 | 88 | 89 |  | 
28 | COc1cccc(CN2CCC(NC(=O)C(O)(c3ccccc3)C3CCCC3)CC2)c1 (centres undefined) | 6.57 | 8.23 |  |  |  |  | 
29 | CC(C)=CCCN1CCC(NC(=O)[C@](O)(c2ccccc2)[C@H]2CC[C@H](F)C2)CC1 | 5.89 | 7.72 |  | 66 | 60 |  | 
30 | COc1cccc(CN2CCC(NC(=O)[C@](O)(c3ccccc3)[C@@H]3CCC(F)(F)C3)CC2)c1 |  |  |  | 46 | 53 |  | 
31 | Cc1ccc(CN2CCC(NC(=O)C(O)(c3ccccc3)C3CCCC3)CC2)cc1 (centres undefined) | 7.66 | 8.19 |  |  |  |  | 
32 | O=C(NC1CCN(CC2CCCCCC2)CC1)[C@](O)(c1ccccc1)[C@@H]1CCC(F)(F)C1 | 4.77 |  |  |  |  | 7.55 | 
33 | O=C(NC1CCN(Cc2ccccn2)CC1)C(O)(c1ccccc1)C1CCCC1 (centres undefined) | 6.49 | 7.85 |  |  |  |  | 
34 | CC(C)=CCCN1CCC(NC(=O)[C@](O)(c2ccccc2)C2CCCC2)CC1 | 6.31 |  | 5.2 | 54 | 31 |  | 
35 | O=C(NC1CCN(Cc2cccc(F)c2)CC1)[C@](O)(c1ccccc1)[C@@H]1CCC(F)(F)C1 | 6.32 | 8.51 |  |  | 23 |  | 52
36 | CC(C)=CCCN1CCC(NC(=O)[C@](O)(c2ccccc2)[C@H]2CC[C@@H](F)C2)CC1 | 5.64 | 7.96 |  | 75 | 64 |  | 
37 | Cc1ccccc1CN1CCC(NC(=O)C(O)(c2ccccc2)C2CCCC2)CC1 (centres undefined) | 4.43 | 6.66 |  |  |  |  | 
38 | Cc1cc(CN2CCC(NC(=O)C(O)(c3ccccc3)C3CCCC3)CC2)cs1 (centres undefined) | 7.62 | 8.46 |  |  |  |  | 
39 | Nc1ccc(CN2CCC(NC(=O)[C@](O)(c3ccccc3)[C@@H]3CCC(F)(F)C3)CC2)nc1 | 6.03 | 7.82 |  |  |  |  | 
